From PubChem
A selection: hits, their analogues and other compounds. The true share with any hit is near 2.3%.
CHT inh: inhibitors of human choline transporter CHT | High affinity choline transporter 1 (Homo sapiens), Q9GZV3 | CHT-expressing cells, membrane potential dye, choline response; hits give low values | B-score at 10 µM | actives 0.86% (n = 310,000) | AID 488975, 2010;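 active = B-score over 3 SD under the library average, and starting fluorescence ratio not unusually high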;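 also: choline stimulus applied at its EC90 after an EC20 pre-addition; B-score computed on integrated fluorescence ratio after choline addition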
p-CIP stab down: p/CIP-EGFP fusion destabilizers, primary screen, fluorescence, F442A cells; decrease of EGFP signal, % at 10 µM; Q05BA5; AID 1984, 2009; actives 0.01% (n = 290,000); 16 h;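 active = EGFP signal decrease of at least 30% at 10 µM or well 3 SD below plate mean, unless failing retest; inactive = the rest, including hits failing retest or dose response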
CHT PAM: CHT positive allosteric modulators, primary screen, cell-based, membrane potential dye, choline EC20; High affinity choline transporter 1 (Homo sapiens), Q9GZV3; CHT-expressing cells; hits give high values; LV-AA mutant CHT in HEK293 cells; B-score at 10 µM; actives 0.49% (n = 310,000); AID 488977, 2010;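 active = initial fluorescence not abnormally high and integrated response B-score, plate-corrected, over 3 SD above library mean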
GPR7 antagonist: GPR7 receptor antagonists, primary screen, cell-based, fluorescence, single concentration | actives 1.1% (n = 290,000) | inhibition, % at 4.4 µM | AID 1861, 2009 | Neuropeptides B/W receptor type 1 (Homo sapiens), P48145 | GPR7-expressing cells, fluorescence antagonist assay; in the data active = inhibition above about 16%, passing the limit was not always enough;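 also: cells stimulated with the agonist NPW; 0% = agonist with vehicle and 100% = vehicle without agonist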
Target sequence (P48145 whole entry, looked up): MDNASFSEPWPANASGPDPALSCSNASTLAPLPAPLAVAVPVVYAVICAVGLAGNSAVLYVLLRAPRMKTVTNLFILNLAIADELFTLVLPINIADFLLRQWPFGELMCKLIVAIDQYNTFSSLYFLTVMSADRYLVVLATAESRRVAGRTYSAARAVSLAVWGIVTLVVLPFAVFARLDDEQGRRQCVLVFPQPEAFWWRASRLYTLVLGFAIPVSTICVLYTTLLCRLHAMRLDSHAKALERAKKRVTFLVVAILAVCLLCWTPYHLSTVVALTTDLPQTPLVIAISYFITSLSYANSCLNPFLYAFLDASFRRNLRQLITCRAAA
T cell HTS: modulators of CD8 T cell-vesicle binding, primary screen, mouse 2C CD8+ T cells, flow cytometry; 2C CD8+ T cell-vesicle binding; hits give low values; response (vesicle binding), % at 7 µM; actives 0.068% (n = 330,000);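 active = response, share of CD8 T cells binding vesicles, and their 90th percentile fluorescence all below set limits, cut at about 80% in these data, passing the limit was not always enough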;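 also: values below 100% mean blocked vesicle binding to the CD8+ T cells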
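Benchmarks: naked versus QL9-loaded vesicles / Assay system: purified 2C TCR transgenic mouse naive CD8+ T cells / Technique: high-throughput flow cytometry with anti-B7-1 and anti-CD8 staining / Timing: Cell–vesicle co-incubation 1.5 h at 37 °C, staining 20 min on ice / Read-out: percent CD8+ FL2 mean versus row control / Probe or stimulus: QL9-loaded Drosophila micro-vesicles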
Pemphigus Ab inh: inhibitors of pemphigus antibody binding to DSG3, primary screen, biochemical, bead-based, flow cytometry, scFv-GFP; AID 588358, 2011; DSG3-coupled beads, scFv-anti-DSG3-GFP binding; hits give low values; binding (percent of control), % at 10 µM; actives 0.48% (n = 310,000);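 active = binding more than 3 SD below its plate's average and above zero; inconclusive = below that plate limit but binding exactly zero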;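 also: hits lower antibody fragment binding to DSG3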
The depositor's hits bear a star; i = inactive; ? = inconclusive; . = not tested or not shown.

SMILES	CHT inh	p-CIP stab down	CHT PAM	GPR7 antagonist	T cell HTS	Pemphigus Ab inh
O=C(NCC(=O)N1CCN(Cc2c(F)cccc2Cl)CC1)c1cccs1	.	.	.	.	.	100.1
N#CC(c1ccccc1)C(CC(=O)c1ccccc1)c1ccccc1 (centres undefined)	.	.	.	.	.	103.7
CSc1cccc(NS(=O)(=O)c2ccc(-c3coc(C)n3)cc2)c1	i	-29.9	i	2.1	314.3	3.0*
N#C/C(N=Nc1ccccc1O)=N\Nc1ccccc1O	-10.8*	.	i	.	445.6	124.1
Cc1cc(Cl)ccc1N=c1ssnc1Cl	i	0.7	i	3.5	196.4	52.9*
C=CCOC(=O)C1=C[C@@H](c2ccccc2)[C@H](CCCO)[C@@H](OCC)O1	i	-17.8	i	-6.0	.	106.0
C[C@]12CC[C@@H]3c4ccc(O)cc4CC[C@H]3[C@@H]1CCC2=O	i	-18.6	i	-8.4	348.2	84.4
COc1cc(/C=C2/SC(=S)N(CC(=O)NNC(=O)c3ccc(F)cc3)C2=O)cc(OC)c1OC	.	.	.	.	.	102.2
CCOC(=O)c1sc2nc(CSc3ccccc3)nc(N3CCC(C(N)=O)CC3)c2c1C	i	40.0*	i	-3.3	499.4	99.4
N#Cc1ccccc1OCCCN1CCC(Cc2ccccc2)CC1	-8.98*	0.2	i	11.6	177.6	101.8
O=S(=O)(O)c1cc(O)c(N=Nc2ccc(O)cc2O)c2ccccc12	.	.	.	.	.	92.5
COc1ccc(C(=O)N(C)CCCC2CCCC2)cc1OC1CCN(C(C)=O)CC1	i	-12.3	i	-3.8	173.5	110.6
CCOc1ncccc1C(=O)NCCN1C(=O)S/C(=C/c2cccs2)C1=O	i	-4.0	i	0.9	214.9	79.5*
COc1ccc(C(=O)NN=C(Cc2ccccc2)Cc2ccccc2)cc1OC	i	-29.0	i	-3.2	350.7	0.8*
Cc1cccc(OCC(=O)Nc2ccc(C(=O)Nc3ccccc3C(=O)O)cc2)c1C	-5.58*	0.1	i	-13.3	299.0	107.9
CCCn1c(CC)nc([N+](=O)[O-])c1Sc1ncn[nH]1	.	.	.	.	.	108.0
Nc1c(C(=O)c2ccccc2)oc2ccc([N+](=O)[O-])cc12	i	-10.0	i	7.0	102.4	59.5*
Cc1c(Br)c(O)c(Br)c2sc(=O)oc12	-8.16*	-5.5	i	-8.3	413.1	101.5
O=C(CSc1nnc(CNC(=O)c2ccc(F)cc2)o1)NCCc1ccccc1	i	-8.7	i	-12.2	468.7	.
CC(=O)N1CCC(=NNC(=O)c2cccs2)CC1	i	7.0	i	-7.5	0.0*	110.1
CC1(c2ccc(Cl)cc2)NC(=O)N(CC(=O)N2CCc3ccccc32)C1=O (centres undefined)	.	.	.	.	153.3	101.8
CCOC(=O)c1cc2occc2n1Cc1c(F)cccc1Cl	i	0.9	i	-9.0	211.6	101.0
O=C(OCc1cn([C@H]2C[C@H](c3ccc(Cl)cc3)N(C(=O)c3cccs3)C[C@@H]2O)nn1)c1ccccc1	.	.	.	.	.	103.2
CCC(=O)N1CCN(c2ccc(Cl)cc2NC(=O)Cc2ccccc2)CC1	i	-1.6	i	16.7*	211.3	109.1
O=C(c1cccs1)N1C[C@@H](n2cc(-c3ccc(F)cc3)nn2)[C@H](O)C[C@@H]1c1ccccc1	.	.	.	.	.	99.7
SMILES	CHT inh	p-CIP stab down	CHT PAM	GPR7 antagonist	T cell HTS	Pemphigus Ab inh
CCOc1ccc(NS(=O)(=O)c2cccs2)cc1S(=O)(=O)N1CCCC1	.	.	.	.	.	98.3
COc1ccc(-c2csc(NC(=O)c3ccccc3NS(=O)(=O)c3ccc(C)cc3)n2)cc1	i	3.4	i	27.2*	131.6	100.1
COc1cccc(C2=CC(c3ccc(N(C)C)cc3)n3ncnc3N2)c1 (centres undefined)	-9.27*	-2.4	i	-8.8	278.8	.
CN(c1ccc(OCC(=O)OCc2nnc(-c3ccccc3)o2)cc1)S(=O)(=O)c1ccc(Cl)cc1	i	.	i	.	694.3	100.9
O=C(CSc1nnnn1C1CC2CCC1C2)Nc1ccnc2ccccc12 (centres undefined)	i	-21.8	i	23.1*	154.4	.
O=C(O)CSc1c(Cl)c(=O)oc2ccc(Cl)cc12	.	.	.	.	.	104.9
Cc1cccc(S(=O)(=O)c2c(N)n(/N=C/c3ccccc3)c3nc4ccccc4nc23)c1	i	-7.4	i	5.8	592.9	89.4*
Cn1ccnc1C1CCCCN1Cc1nc(-c2ccc3c(c2)OCO3)no1 (centres undefined)	i	-2.2	i	48.6*	i	111.9
Cc1ccc(S(=O)(=O)N2CCCOC2CNC(=O)C(=O)NCCc2ccco2)cc1 (centres undefined)	.	.	.	.	.	82.1*
CC1CCc2c(sc(NC(=O)Cn3nc(C(F)(F)F)c4c3CCCCC4)c2C#N)C1 (centres undefined)	i	1.3	i	8.9	0.0*	101.5
COc1ccc(NC2=C(c3ccc(OC)cc3)C(=O)c3ccccc32)cc1	i	6.9	i	-6.7	338.7	102.9
O=C(Cc1ccccc1)Nc1ccc(NC(=O)c2cccs2)cc1Cl	i	-0.8	i	1.9	140.6	71.9*
Cc1ccc(S(=O)(=O)N2[C@@H](c3ccc(F)cc3)C(C(=O)O)=CC[C@H]2c2ccc(Cl)cc2)cc1	i	.	i	.	425.1	112.1
CC(C)(C)OC(=O)N1CCC(C(=O)Nc2ccc(C(=O)NCc3ccccc3)cc2)CC1	.	.	.	.	.	97.7
O=C(NCc1nnnn1-c1ccc(F)cc1)C(=O)c1c[nH]c2ccccc12	.	.	.	.	.	102.2
O=C(CSC(=O)c1ccccc1)Nc1ccccc1F	.	.	.	.	133.6	132.4
O=C(O)c1ccc2c3c(cccc13)C(=O)N(c1ccccc1)C2=O	i	-6.3	i	0.8	161.8	16.2*
NC(=O)C1Cc2ccccc2CN1C(=O)c1nn(Cc2ccccc2)c(=O)c2ccccc12 (centres undefined)	.	.	.	.	439.9	.
C#CCN(C[C@H]1[C@H](OC(=O)NCc2ccccc2)[C@H](OC(=O)NCc2ccccc2)C[C@H]2C(=O)N(c3ccccc3)C(=O)[C@@H]12)S(=O)(=O)c1ccc(C)cc1	.	.	.	.	.	89.4*
COc1ccc(OCCOC(=O)CNC(=O)c2ccc(F)cc2)cc1	.	.	.	.	.	104.6
Cc1ccccc1CSCc1nc2ccccc2[nH]1	i	3.6	i	1.4	339.6	105.9
CN1C2=CC=CC=CC2=[N+](C)C12C=CC(=[N+]([O-])[O-])C=C2[N+](=O)[O-] (centres undefined)	i	-1.5	i	-7.1	278.6	76.0*
